Compound activity deposited in PubChem by Sanford-Burnham Center for Chemical Genomics.
PPC-1+TRAIL kill = compounds killing PPC-1 cancer cells with TRAIL present, primary screen, TRAIL potentiator project, ATPLite luminescence, uHTS | AID 1443, 2008 | actives 0.41% (n = 220,000) | cell killing (% activity), % at 4 µM or 5 µM | PPC-1 cells + TRAIL, ATPLite viability luminescence;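 active = cell killing above 50% in the first pass at 4 µM, then a duplicate retest at 5 µM averaging 50% or more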;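 also: plate controls were cells with TRAIL plus DMSO for no effect and medium-only wells lacking cells for full effect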
FLuc inh counter = firefly luciferase enzyme inhibitors, primary screen, artefact control for luciferase-based inhibitor screens, biochemical, luminescence, ATPLite; 10 min; inhibition, % at 10 µM; actives 1.5% (n = 200,000); Luciferin 4-monooxygenase (Photinus pyralis), P08659;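 active = inhibition above about 50% when tested at 10 µM, limit read from the data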
Target sequence (P08659 whole entry, looked up): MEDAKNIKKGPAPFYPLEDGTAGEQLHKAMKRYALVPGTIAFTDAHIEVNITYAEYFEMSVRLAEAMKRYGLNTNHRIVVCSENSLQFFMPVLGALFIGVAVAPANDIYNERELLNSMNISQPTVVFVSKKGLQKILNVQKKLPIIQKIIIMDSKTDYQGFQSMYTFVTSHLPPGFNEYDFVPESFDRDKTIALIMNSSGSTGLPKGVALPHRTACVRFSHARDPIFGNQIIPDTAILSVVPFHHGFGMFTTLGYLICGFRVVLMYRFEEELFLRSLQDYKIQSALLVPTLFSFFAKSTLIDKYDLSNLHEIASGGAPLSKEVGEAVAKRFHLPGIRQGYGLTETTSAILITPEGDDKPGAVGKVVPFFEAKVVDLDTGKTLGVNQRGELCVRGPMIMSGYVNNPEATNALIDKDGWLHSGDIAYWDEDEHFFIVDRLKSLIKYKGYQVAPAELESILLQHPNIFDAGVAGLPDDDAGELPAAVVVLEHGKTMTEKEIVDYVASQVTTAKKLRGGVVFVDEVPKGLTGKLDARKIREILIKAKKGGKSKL
C8 TRAIL sens = viability loss with TRAIL in NB7+C8 cells, primary screen, TRAIL sensitizer project, cell-based, ATPlite luminescence; inhibition (viability loss, TRAIL sensitization), % at 10 µM; AID 624354, 2012; actives 1% (n = 360,000);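 active = compounds causing at least 50% loss of cell viability in the single-dose screen, relative to plate controls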
FLuc stim CS = FLuc activators, initial screening, artefact control for FLuc-dependent activation tests, biochemical, ATPlite luminescence; 200,000 tested, under 10 active; ATPlite luciferase biochemical, 10 min; 0 = ATP-free wells, 1 = DMSO control; activation factor at 10 µM;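 active = luciferase activation factor, scaled between plate controls, of at least 2 with compound at 10 µM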
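System: Luciferase/luciferin detection reagent, cell-free biochemical luciferase assay | Medium: PBS buffer for ATP | Dosing: Test compounds dosed from 2 mM stocks in 100% DMSO | Timing: 10 min at ambient temperature | Signal: Luminescence measurement of luciferase light output | Evaluation: Luciferase activation, seen as luminescence increase over controls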
PPC-1 tox = cytotoxicity in PPC-1 cells, confirmation, cytotoxicity control for TRAIL apoptosis potentiator project, cell-based, ATP content luminescence; PPC-1 viability, ATPlite luminescence, overnight; actives 50% (n = 1,200); cytotoxicity, % at 5 µM; shares compounds with PPC-1+TRAIL kill;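 active = reconfirmed compounds whose average cytotoxicity reaches 50% or more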;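 also: 0% = DMSO-treated cells and 100% = wells holding medium but no cells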
* marks the source's active call; other numbers are inactive results; . = not tested or not shown. Shown are actives, neighbours in structure and some others; about 1.5% of the full set was active somewhere.

SMILES	PPC-1+TRAIL kill	FLuc inh counter	C8 TRAIL sens	FLuc stim CS	PPC-1 tox
O=C(OCC(=O)N1c2ccccc2Sc2ccccc21)c1ccc[n+]([O-])c1	-9	-8	-1	1.1	.
COc1cccc2c1OCC(C(=O)O)C2 (stereo unspecified)	13	-4	-14	1	.
O=C1CCCC2=C1CC(C(=O)OCc1ccccc1)C(=O)N2Cc1ccccc1 (stereo unspecified)	.	.	-8	.	.
O=C(COC(=O)c1cc(S(=O)(=O)N2CCOCC2)ccc1O)NCc1ccc2c(c1)OCO2	.	.	-19	.	.
N#CCCCc1cn(-c2nc3ccccc3s2)nn1	.	.	4	.	.
Nc1ccc(-c2nc3ccccc3s2)cn1	.	.	24	.	.
CCOC(=O)C1C(=O)NCC2CCCC21 (stereo unspecified)	6	-4	7	1	4
CN1CCN(CCCNC(=O)c2nnc(Cc3c(F)cccc3Cl)o2)CC1	7	-2	3	1	16
CC(c1ccon1)N(C)C(=O)c1cccc(OC2CCN(S(C)(=O)=O)CC2)c1 (stereo unspecified)	.	.	9	.	.
C=CCN=c1scc(-c2ccc(F)cc2)n1/N=C/c1ccccn1	17	-1	44	1	.
O=C(Nc1cnc2ccccn2c1=O)c1ccc(Cl)cc1Cl	37	75*	62*	0.3	48
O=C(CNC(=O)c1cccs1)c1ccc(Cl)cc1	.	.	19	.	.
Cc1ccc2nc(-c3ccc(NC(=O)COC(=O)c4cncc(Br)c4)cc3)sc2c1	50*	42	70*	0.6	49
Cc1ccc(S(=O)(=O)NC(=O)C2(C)CCN2C(=O)Cc2ccc(C(C)(C)C)cc2)cc1 (stereo unspecified)	.	.	2	.	.
CCCCn1c(N)c(N(CC(C)C)C(=O)c2c(-c3ccccc3)noc2C)c(=O)[nH]c1=O	.	.	11	.	.
O=C(Nc1ccccc1)c1cc(C2CCCN(C(=O)c3ccccc3)C2)on1 (stereo unspecified)	.	.	4	.	.
COc1ccc(CCN(C)C(=O)CNC(=O)Cc2cccc3ccccc23)cc1OC	.	.	-16	.	.
CC(=O)Nc1ccc(NC(=O)c2nc(S(=O)(=O)Cc3ccccc3)ncc2Cl)cc1	.	.	16	.	.
CCc1ccccc1N(CC(=O)NC(C)(C)CC)C(=O)CCC(=O)Nc1nccs1	.	.	-7	.	.
CC(C)c1ccc(/C=N/NC(=O)c2ccccn2)cc1	69*	.	81*	.	66*
CCC(CNc1cc(OC)cc2cccnc12)NC1CCCCC1 (stereo unspecified)	-3	.	26	.	-16
CC(C)C[C@H]1CN(CCCC[C@H]2CNC(=O)C(=O)N2Cc2ccccc2)C(=O)C(=O)N1CCC1CCCCC1	.	.	4	.	.
N#CC1=C(N)OC2=C(C(=O)CC(c3ccccc3)C2)C1c1cccnc1 (stereo unspecified)	16	4	15	1	.
CC1=NN(c2nc3ccccc3[nH]2)C(=O)/C1=C/N(C)C	79*	94*	88*	0.1	79*
CCOC(=O)c1cc2sccc2n1CC(=O)Nc1ccc(OC)c(OC)c1	9	-4	6	1	7
SMILES	PPC-1+TRAIL kill	FLuc inh counter	C8 TRAIL sens	FLuc stim CS	PPC-1 tox
CCOc1ccc(-c2cc(C(=O)O)c3ccccc3n2)cc1	77*	95*	83*	0.1	77*
COc1cccc(NC(=O)Nc2ccc(CC(=O)O)cc2)c1	-20	26	-4	0.7	.
Cc1cc(C(=O)O/N=C(\N)c2ccc(C(C)(C)C)cc2)no1	12	.	8	.	.
COc1ccc(-c2noc(COc3ccc4c(c3)OCO4)n2)cc1	22	-1	9	1	.
Cc1ccc(C(=O)Nc2cc(C)c(OCC(=O)N3CCOCC3)c(C)c2)cc1	79*	88*	83*	0.1	79*
Cc1occc1C(=O)N/N=C/C1=C(N2CCOCC2)C(=C/c2ccc(Cl)cc2Cl)/CC1	.	.	29	.	.
COc1cc(CC(=O)OCC(=O)N2C(C)CCCC2C)cc(OC)c1OC (stereo unspecified)	.	.	-25	.	.
O=S1(=O)C=C[C@H](COCc2ccccc2)N1	.	.	2	.	.
O=C1C(Cl)=C(Nc2ccc3cn[nH]c3c2)C(=O)c2ccccc21	76*	.	72*	.	69*
CS(=O)(=O)c1ccc2nc(NC(=O)CN3C(=O)C4CC=CCC4C3=O)sc2c1 (stereo unspecified)	8	-4	3	1	.
CCN1/C(=C/c2ccc3cc(C)cc(C)c3[n+]2CC)Sc2cc(C)ccc21	22	2	32	1	34
CC(=O)C1=CCC(c2ccccc2)N(S(C)(=O)=O)C1 (stereo unspecified)	.	.	13	.	.
O=S(=O)(Nc1cc(F)ccc1F)c1cccc2nonc12	.	.	-1	.	.
Cc1ccccc1N=CC1=C(O)c2ccccc2C1=O	84*	96*	90*	0	82*
COc1ccc(C(=O)Sc2nncc3ccccc23)cc1	10	-2	1	1	7
Cc1nc2ccccc2c(=O)n1/N=C/c1c(O)ccc2ccccc12	34	-5	8	1	.
CCN(CC)CCCNC(=O)C1CCC(CNS(=O)(=O)c2ccc(Cl)cc2)CC1 (stereo unspecified)	.	.	12	.	.
COc1ccc(CNS(=O)(=O)c2csc(C(N)=O)c2)cc1OC	.	.	-10	.	.
CCCCN1Cc2c(nc3cc(-c4ccco4)[nH]n3c2=O)C1=O	6	.	-16	.	.
Cc1ccc(-c2nc(-c3ccccn3)no2)cc1	93*	97*	92*	0	92*
C/C(=N\NC(=O)c1n[nH]c2c1CCC2)c1cccs1	68*	.	80*	.	67*
O=C(N/N=C/C(Br)=C\c1ccccc1)c1n[nH]c2c1CCC2	37	42	36	0.6	.
Cc1ccc(CNc2nc3ccccc3s2)s1	75*	90*	78*	0.1	75*
COc1ccc(OCC(=O)N/N=C/C=C/c2ccccc2)cc1	39	81*	54*	0.2	40
CCCSc1nnc2n(Cc3ccccc3)c(=O)c3c4c(sc3n12)CCC4	8	-7	.	1.1	.
SMILES	PPC-1+TRAIL kill	FLuc inh counter	C8 TRAIL sens	FLuc stim CS	PPC-1 tox
CCN1CCN(Cc2ccc(NC(=O)c3ccc(C)c(NC(=O)c4ccno4)c3)cc2C(F)(F)F)CC1	15	.	23	.	.
COc1cc(N/N=C/c2ccc(N(C)C)cc2)ncn1	69*	86*	77*	0.1	69*
O=C(N(c1ccccc1)c1ccccc1)N(c1ccccc1)c1ccccc1	19	.	11	.	.
Nc1nc(CSCc2ccccc2)nc(N2CCOCC2)n1	-1	-6	2	1.1	4
Cc1cc2nc(-c3ccc(SCC(=O)N4CCOCC4)nc3)[nH]c2cc1C	58*	73*	68*	0.3	58*
Cc1cc(C)c2c(N)c(C(=O)Nc3ncc(C)s3)sc2n1	96*	98*	94*	0	96*
CCOC(=O)C1=C[C@@H](CC)N(S(=O)(=O)c2ccc(C)cc2)[C@H]1c1cccs1	.	.	-10	.	.
